Experimental data as given in ChEMBL document CHEMBL4177693, “Design, synthesis, and biological evaluation of thieno[2,3-d]pyrimidine derivatives as novel dual c-Met and VEGFR-2 kinase inhibitors” (Bioorg Med Chem, 2017).

Tests used:
BaF3 = assay: Antiproliferative activity against mouse BAF3 cells harboring […] at 1 uM after 72 hrs by CCK-8 assay relative to control; assay type: functional; conditions: BaF3, 72 h
Outline: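 Murine BaF3 cells expressing TPR-Met (c-Met-dependent) were plated in RPMI 1640 with 10% FBS. Serial compound dilutions or 0.1% DMSO were added the following day, and cells were incubated a further 72 h before CCK-8 read-out. IC50 was fitted by nonlinear regression; single-point percent inhibition was tested at 1 μM.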

HUVEC [1] = assay: Antiproliferative activity against human VEGF-stimulated HUVEC cells at 1 uM after 120 hrs by CCK-8 assay relative to control; assay type: functional
Outline: (§1)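 HUVECs were plated in human endothelial serum-free medium. The next day, serial dilutions of compound or 0.1% DMSO vehicle were added, with 60 ng/mL recombinant human VEGF to drive proliferation for 120 h. Viability was read by CCK-8. IC50 came from nonlinear regression; percent inhibition was also scored at a single 1 μM concentration.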

HUVEC [2] = assay: Antiproliferative activity against human VEGF-stimulated HUVEC after 120 hrs by CCK-8 assay; assay type: functional, cell-based; outline: as §1

SMILES	inhibition at 1 µM (BaF3) [%]	inhibition at 1 µM (HUVEC [1]) [%]	IC50 (HUVEC [2]) [nM]
Cc1c(C(=O)N(C)C)sc2ncnc(Oc3ccc(NC(=O)C4(C(=O)Nc5ccc(F)cc5)CC4)cc3F)c12	60	24.4	–
Cc1c(C(=O)NC2CC2)sc2ncnc(Oc3ccc(NC(=O)C4(C(=O)Nc5ccc(F)cc5)CC4)cc3F)c12	26.6	13.7	–
Cc1c(C(=O)NCCS(C)(=O)=O)sc2ncnc(Oc3ccc(NC(=O)C4(C(=O)Nc5ccc(F)cc5)CC4)cc3F)c12	96	79.5	86
CC(=O)N1CCN(C(=O)c2sc3ncnc(Oc4ccc(NC(=O)C5(C(=O)Nc6ccc(F)cc6)CC5)cc4F)c3c2C)CC1	61	23.8	–
Cc1c(C(=O)N2CCCC2)sc2ncnc(Oc3ccc(NC(=O)C4(C(=O)Nc5ccc(F)cc5)CC4)cc3F)c12	31.1	15.8	–
Cc1c(C(=O)NCCN2CCOCC2)sc2ncnc(Oc3ccc(NC(=O)C4(C(=O)Nc5ccc(F)cc5)CC4)cc3F)c12	95.4	73.6	89
Cc1c(C(=O)NCC#N)sc2ncnc(Oc3ccc(NC(=O)C4(C(=O)Nc5ccc(F)cc5)CC4)cc3F)c12	92.6	66.7	123
COCCNC(=O)c1sc2ncnc(Oc3ccc(NC(=O)C4(C(=O)Nc5ccc(F)cc5)CC4)cc3F)c2c1C	90.9	68.9	139
COC(=O)c1sc2ncnc(Oc3ccc(NC(=O)C4(C(=O)Nc5ccc(F)cc5)CC4)cc3F)c2c1C	18.1	4.56	–
Cc1c(C(=O)NCCN2CCCC2)sc2ncnc(Oc3ccc(NC(=O)C4(C(=O)Nc5ccc(F)cc5)CC4)cc3F)c12	88.2	29.7	–
CCOC(=O)c1sc2ncnc(Oc3ccc(NC(=O)C4(C(=O)Nc5ccc(F)cc5)CC4)cc3F)c2c1C	16.4	12.7	–
Cc1c(C(=O)NCCCN2CCOCC2)sc2ncnc(Oc3ccc(NC(=O)C4(C(=O)Nc5ccc(F)cc5)CC4)cc3F)c12	92.8	61.3	153
Cc1c(C(=O)NCCC(C)C)sc2ncnc(Oc3ccc(NC(=O)C4(C(=O)Nc5ccc(F)cc5)CC4)cc3F)c12	86.6	27.5	–
Cc1c(C(=O)OCc2ccccc2)sc2ncnc(Oc3ccc(NC(=O)C4(C(=O)Nc5ccc(F)cc5)CC4)cc3F)c12	10.5	6.17	–
COCCCNC(=O)c1sc2ncnc(Oc3ccc(NC(=O)C4(C(=O)Nc5ccc(F)cc5)CC4)cc3F)c2c1C	88.6	33.3	–
Cc1c(C(=O)N2CCCCC2)sc2ncnc(Oc3ccc(NC(=O)C4(C(=O)Nc5ccc(F)cc5)CC4)cc3F)c12	20.3	10.5	–
Cc1c(C(=O)N2CCSCC2)sc2ncnc(Oc3ccc(NC(=O)C4(C(=O)Nc5ccc(F)cc5)CC4)cc3F)c12	23	15.5	–
Cc1c(C(=O)N2CCOCC2)sc2ncnc(Oc3ccc(NC(=O)C4(C(=O)Nc5ccc(F)cc5)CC4)cc3F)c12	61.5	10.8	–
Cc1c(C(=O)O)sc2ncnc(Oc3ccc(NC(=O)C4(C(=O)Nc5ccc(F)cc5)CC4)cc3F)c12	2.13	8.72	–
Cc1c(C(=O)Nc2ccc(F)cc2)sc2ncnc(Oc3ccc(NC(=O)C4(C(=O)Nc5ccc(F)cc5)CC4)cc3F)c12	26.7	32.9	–
COc1cc2nccc(Oc3ccc(NC(=O)C4(C(=O)Nc5ccc(F)cc5)CC4)cc3)c2cc1OC [CABOZANTINIB]	97.7	72.8	–
